S1P1 ag-PAM: agonists and agonism potentiators of human S1P1 receptor | activation, % at 9.5 µM | P21453 | AID 449 | S1P1 CRE-bla cells, forskolin, beta-lactamase FRET, potentiator mode; S1P1 agonist co-added at EC20, 2 nM; 100% = saturating reference agonist, 0% = basal | hit rate 0.57% among 56,000;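 active = activation above a cutoff set at the mean activation of all tested compounds plus 3 SD, cut at about 54% in these data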;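 also: forskolin at 4 µM as EC80 and the EC20 agonist is SEW2871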
Target sequence (P21453 whole entry, looked up): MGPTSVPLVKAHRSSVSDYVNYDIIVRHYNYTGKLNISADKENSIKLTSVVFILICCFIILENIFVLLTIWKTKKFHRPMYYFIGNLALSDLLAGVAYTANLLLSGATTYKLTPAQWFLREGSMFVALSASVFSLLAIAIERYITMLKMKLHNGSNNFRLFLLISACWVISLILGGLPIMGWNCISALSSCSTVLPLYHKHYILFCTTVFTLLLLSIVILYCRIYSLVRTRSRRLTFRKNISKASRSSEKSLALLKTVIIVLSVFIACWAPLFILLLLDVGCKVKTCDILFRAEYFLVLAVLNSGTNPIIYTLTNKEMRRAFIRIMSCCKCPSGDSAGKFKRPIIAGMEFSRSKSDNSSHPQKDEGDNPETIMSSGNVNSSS
M1 ag: agonists of M1 muscarinic receptor; B-score at 10 µM; CHO-M1 cells, Fluo-4 calcium fluorescence, agonist mode; active compounds read high; hit rate 3% among 64,000;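 active = fluorescence rise, raw or as B-score row- and column-corrected plate score, outside the 99.7% band of its plate's samples, either direction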
D1 allo mod: allosterically modulates the human D1 dopamine receptor; HEK293 D1, CRE-luciferase, dopamine EC30 potentiation; actives deviate in either direction; B-score at 10 µM; hit rate 5.9% among 58,000;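 active = luminescence count or its row- and column-corrected plate score outside the 99.7% band of the plate's sample wells, on either side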
M1 antagonist: M1 muscarinic receptor (rat) antagonism. P08482. CHO-M1 cells, Fluo-4 calcium, ACh EC80 antagonist mode; active compounds read low. B-score at 10 µM. hit rate 3.4% among 64,000. AID 628;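 active = calcium fluorescence response, raw or row-and-column corrected B-score, differing from the plate sample mean either way at a set confidence level, mostly lower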
S1P3 ag: agonists of human S1P3 receptor; Q99500; S1P3 NFAT-BLA reporter cells, agonism, FRET ratio; relative to 1 µM S1P, basal subtracted; activation, % at 4.5 µM; hit rate 0.1% among 60,000;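 active = activation above the screen-wide mean plus 3 SD, cut at about 4.5% in these data, passing the limit was not always enough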
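Assay system: stable CHO line with human S1P3, Gα16, NFAT-BLA reporter; Detection: FRET β-lactamase substrate fluorescence, excitation 405 nm, 460/535 nm emission ratio, background-subtracted; Read-out: percent activation versus median 1 µM S1P response, basal-subtracted, per plate; Incubation: cells plated overnight, compound 4 h 37 °C, substrate 2 h RT.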
D1 mod confirm: confirmation of human D1 dopamine receptor allosteric modulators. shares compounds with D1 allo mod. HEK293 D1 CRE-luciferase, dopamine EC30 potentiation; active compounds read high. luminescence at 10 µM. hit rate 88% among 2,200. AID 642;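 active = luminescence in either of two replicates above the same-plate mean plus 3 SD of the low-dose dopamine control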
D1 ag no DA: D1 (human) signaling in absence of dopamine | HEK293 D1 CRE-luciferase, luminescence, no dopamine; active compounds read high | shares compounds with D1 allo mod | luminescence at 10 µM | AID 646 | hit rate 0.8% among 1,900; in the data active = luminescence above about 3900
Isoprot counter: alters isoproterenol CRE-luciferase response in HEK293 cells; calls only at 10 µM; hit rate 63% among 2,200; HEK293 D1 CRE-luciferase, isoproterenol EC30 counter-screen; AID 647; shares compounds with D1 allo mod;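 active = luminescence in either replicate above plate mean of wells with a partly effective reference agonist dose plus 3 SD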;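 also: isoproterenol raises cAMP through native beta-adrenoceptor Gs so signal bypasses D1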
Large screens that a line does not name were inactive (follow-up assays come after a bar, where shown). This is a sample that favours compounds with a hit; in the whole collection about 11% have one here.

CC(C)(C)n1nnnc1CN1C2CCC1CC(NC(=O)Nc1ccccc1)C2 (stereo not given)	D1 allo mod 4.77 | D1 mod confirm inactive | Isoprot counter inactive
Cc1ccccc1NC(=O)CSc1nc(N)c(C#N)cc1C#N	none
Cc1cc(SCC#N)n2nc(C)c(-c3ccccc3)c2n1	D1 allo mod 14 | D1 mod confirm 14516 | D1 ag no DA inactive | Isoprot counter active
COC(=O)c1ccccc1NC(=O)C1CCN(S(=O)(=O)c2cc(C)ccc2OC)CC1	D1 allo mod 17.5 (no result: S1P1 ag-PAM) | D1 mod confirm 16104 | D1 ag no DA inactive | Isoprot counter active
Cn1c(=O)n(CCC(=O)O)c2ccccc21	none
CCOc1ccc(C(C)=O)cc1COc1ccc(-n2cnnn2)cc1	D1 allo mod 5.9 | D1 mod confirm 15484 | D1 ag no DA inactive | Isoprot counter active
CC1(C)Cc2c(C#N)c(N)sc(=S)c2CO1	D1 allo mod 9.11 | D1 mod confirm 17212 | D1 ag no DA inactive | Isoprot counter active
COc1ccc(C2=Nn3c(nnc3-c3ccccc3OC)SC2)cc1OC	D1 allo mod 40.5 | D1 mod confirm 31124 | Isoprot counter active
COc1ccc(C2c3c(-c4cc(Cl)c(C)cc4O)n[nH]c3C(=O)N2Cc2cccnc2)cc1OC (stereo not given)	D1 allo mod 4.3 | D1 mod confirm 9304 | Isoprot counter active
COc1cc(C(C)=O)ccc1OCC(=O)c1cc(C)n(C2CC2)c1C	none
O=c1ccn(Cc2ccccc2)c(=O)n1Cc1ccccc1	D1 allo mod 2.9 (no result: S1P1 ag-PAM) | D1 mod confirm 12736 | D1 ag no DA inactive | Isoprot counter active
COc1ccc(-c2nn3c(-c4ccncc4)nnc3s2)cc1OC	none
CCOC(=O)CSC1=C(C#N)C(c2ccc3c(c2)OCO3)CC(=O)N1 (stereo not given)	none
CCOc1ccc(OCC)c2sc(C)nc12	D1 allo mod 11 | D1 mod confirm 20256 | D1 ag no DA inactive | Isoprot counter active
CC(C)N(Cc1ccccc1)C(=O)COC(=O)c1ccc2c(c1)OCCO2	none (no result: S1P1 ag-PAM, S1P3 ag)
O=C(NC1CCCCC1)c1cnn2c(C(F)(F)F)cc(-c3ccco3)nc12	D1 allo mod 5.3 (no result: S1P1 ag-PAM, S1P3 ag) | D1 mod confirm 6744 | D1 ag no DA inactive | Isoprot counter active
COc1cccc(OC)c1OCCCSc1nc(C)cc(=O)[nH]1	none (no result: S1P1 ag-PAM)
Cc1cc(NCCN2CCOCC2)n2ncc(-c3ccccc3)c2n1	none
O=C(Cn1nnc(-c2ccc(Cl)cc2)n1)NCC1CCCCC1	none
CC1CN(C2CCN(C(=O)c3ccccc3Cl)CC2)CC(C)O1 (stereo not given)	none (no result: D1 allo mod)
CCC(Sc1nc2n[nH]c(C)c2c(=N)n1-c1cc(Cl)ccc1C)C(=O)N1CCOCC1 (stereo not given)	D1 allo mod 6.37 | D1 mod confirm 12280 | D1 ag no DA inactive | Isoprot counter active
Cc1ccc(N2CN=c3s/c(=C\c4ccccn4)c(=O)n3C2)cc1	none
CCN=C1SC(CC(=O)Nc2ccccc2OCC)C(=O)N1CC (stereo not given)	D1 allo mod 2.7 | D1 mod confirm 9772 | D1 ag no DA inactive | Isoprot counter inactive
Cc1cc2n(n1)C(c1ccc(O)cc1)Nc1ccccc1-2 (stereo not given)	none
CC1CN(c2ccc(Oc3ccccc3)cc2)c2nc3c(c(=O)n(CC(N)=O)c(=O)n3C)n2C1 (stereo not given)	none
O=C(NCCN1CCOCC1)c1cc(S(=O)(=O)NCCCN2CCCC2=O)ccc1Cl	none
Brc1ccccc1-c1nnc2sc(-c3ccc4c(c3)OCCO4)nn12	D1 allo mod 3.8 (no result: S1P1 ag-PAM) | D1 mod confirm 7796 | D1 ag no DA inactive | Isoprot counter active
CCN(CCNC(=O)CC1Oc2ccccc2NC1=O)c1ccccc1 (stereo not given)	D1 allo mod 3 | D1 mod confirm inactive | D1 ag no DA inactive | Isoprot counter inactive
CCOC(=O)N1CCN(C(=O)Cn2ncn3nc(-c4cccs4)cc3c2=O)CC1	none
COc1cccc(C(=O)N2CCN(S(=O)(=O)Cc3ccccc3)CC2)c1OC	none (no result: D1 allo mod)
CCn1c(Cc2ccccc2)nnc1SCC(=O)Nc1nc(C)c(C)s1	none
CSc1nc2oc3c(c2c2nncn12)CC(C)(C)SC3	D1 allo mod 5.71 | D1 mod confirm 9128 | D1 ag no DA inactive | Isoprot counter inactive
O=C(c1ccc(=O)oc1)N1CCCc2ccccc21	none
O=c1c2cc3ccccc3n2cnn1Cc1ccccc1F	D1 allo mod 3.1 | D1 mod confirm 21084 | D1 ag no DA inactive | Isoprot counter active
COc1ccc(C(c2sc3ncnn3c2O)N2CCN(c3ccccc3F)CC2)cc1OC (stereo not given)	D1 allo mod 4.77 | D1 mod confirm 14444 | D1 ag no DA inactive | Isoprot counter active
O=C(c1ccc2c(=O)n(C3CCCC3)c(=S)[nH]c2c1)N1CCN(C2CCCCC2)CC1	none
Cc1cccn2c(=O)c3cc(C(=O)N4CCc5ccccc54)n(C)c3nc12	none
COc1cc2c(cc1OC)C1=C(C#N)CCC(=O)N1CC2	D1 allo mod 13 (no result: S1P1 ag-PAM) | D1 mod confirm 16416 | D1 ag no DA inactive | Isoprot counter active
CC1CC(C)CN(CCCNC(=O)C2CCCN(c3nnc(N4CCCC4=O)s3)C2)C1 (stereo not given)	none
O=C(NCc1ccco1)c1ccc(S(=O)(=O)c2cccc(S(=O)(=O)N3CCOCC3)c2)cc1	none (no result: M1 ag, D1 allo mod, M1 antagonist)
CCC1(C)Cc2c(sc3c2c(=O)n(C)c2nnc(SCC(=O)c4ccc(Cl)cc4)n32)CO1 (stereo not given)	none (no result: D1 allo mod)
c1ccc(-c2cnnc(SCc3cn4cccnc4n3)n2)cc1	D1 allo mod 8.5 | D1 mod confirm 14784 | D1 ag no DA inactive | Isoprot counter active
COc1ncnc2c1N[C@@](C)(O)c1c(F)c(F)c(F)c(F)c1S2	D1 allo mod 5.7 | D1 mod confirm 8300 | D1 ag no DA inactive | Isoprot counter inactive
CCC(NC(C)C)C(O)c1ccc(O)c2[nH]c(=O)ccc12 (stereo not given)	D1 allo mod 14 | D1 mod confirm 8644 | D1 ag no DA 3980 | Isoprot counter active
COc1ccc(C)cc1Cn1c(S(C)(=O)=O)nc2ccccc21	none (no result: S1P1 ag-PAM)
CC(C)CSc1nc2c(c(=O)[nH]c(=O)n2C)n1CCc1ccccc1	D1 allo mod 18.9 | D1 mod confirm 14104 | D1 ag no DA inactive | Isoprot counter active
COc1ccc(S(=O)(=O)N2CCc3ccccc32)cc1C(=O)OCc1nnc(-c2ccccc2)o1	D1 allo mod 3.2 | D1 mod confirm 7576 | D1 ag no DA inactive | Isoprot counter active
CCNc1nc(NCC)nc(OCCOC(=O)c2ccccc2)n1	D1 allo mod 6.9 | D1 mod confirm 16012 | D1 ag no DA inactive | Isoprot counter active
CCOC(=O)c1c(NC(=O)CN2CCCCC2)sc2c1CCN(C(=O)OCC)C2	D1 allo mod 3.7 | D1 mod confirm 7072 | Isoprot counter active
CCOc1ccc(CCNS(=O)(=O)c2cccc3nsnc23)cc1OCC	D1 allo mod 19 | D1 mod confirm 19296 | D1 ag no DA inactive | Isoprot counter active
